Where “and” joins values, the source holds several entries; their conditions need not be identical. Equal values may be shown once.

A word on the Ki: it is a measure of affinity in units of concentration, obtained from inhibition or displacement. The low end stands for a stronger hold on the target, the high end for a looser hold on the target.

Holding throughout (assay type): cell-based
Assay [1] concerns the target T1, GluA2Qflip AMPA receptor (Homo sapiens, UniProt P42262). Briefly: Solution-flow amplitude measurement of whole-cell current. To be noted: Ki (closed-channel), solution-flow technique, GluA2Qflip in HEK-293 cells; 100 μM glutamate; amplitude A/AI, eq 6.
Assay [2] has as its target T1, GluA2Qflip AMPA receptor. Briefly: Laser-pulse photolysis rate measurement of channel opening. To be noted: for Mechanism of inhibition: inhibited both kop and kcl. The essentials:
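Transfected HEK-293S cells expressing GluA2Qflip were whole-cell clamped at −60 mV, pH 7.4, 22 °C. After 6 s preincubation with inhibitor, caged glutamate was photolysed by a 355 nm laser pulse of 200–800 μJ, with released glutamate calibrated against free glutamate in the same cell. The kcl term was taken from kobs at 100 μM glutamate over a range of inhibitor concentrations (eq 4), and kop at 350 μM (eq 5).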

In assay [3] the target is T1, GluA2Qflip AMPA receptor. The assay can be described thus: Laser-pulse photolysis amplitude measurement of whole-cell current. Put shortly:
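HEK-293S cells in DMEM/10% FBS at 37 °C, 5% CO2, were transiently transfected with GluA2Qflip by calcium phosphate, with GFP and large T-antigen plasmids, and used at 48 h. Whole-cell recording at −60 mV, pH 7.4, 22 °C in HEPES/NaCl buffer. Caged glutamate was photolysed by a 355 nm pulse after 6 s inhibitor preincubation. The A/AI ratio versus inhibitor concentration was fitted by eq 6.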

Setting [4] is: Ki (100 μM glu), amplitude measurement, laser-pulse photolysis, GluA2Qflip in HEK-293 cells, 100 μM glutamate, closed-channel state.

T1 sequence (P42262 25-883 isoform P42262-2 limits assumed): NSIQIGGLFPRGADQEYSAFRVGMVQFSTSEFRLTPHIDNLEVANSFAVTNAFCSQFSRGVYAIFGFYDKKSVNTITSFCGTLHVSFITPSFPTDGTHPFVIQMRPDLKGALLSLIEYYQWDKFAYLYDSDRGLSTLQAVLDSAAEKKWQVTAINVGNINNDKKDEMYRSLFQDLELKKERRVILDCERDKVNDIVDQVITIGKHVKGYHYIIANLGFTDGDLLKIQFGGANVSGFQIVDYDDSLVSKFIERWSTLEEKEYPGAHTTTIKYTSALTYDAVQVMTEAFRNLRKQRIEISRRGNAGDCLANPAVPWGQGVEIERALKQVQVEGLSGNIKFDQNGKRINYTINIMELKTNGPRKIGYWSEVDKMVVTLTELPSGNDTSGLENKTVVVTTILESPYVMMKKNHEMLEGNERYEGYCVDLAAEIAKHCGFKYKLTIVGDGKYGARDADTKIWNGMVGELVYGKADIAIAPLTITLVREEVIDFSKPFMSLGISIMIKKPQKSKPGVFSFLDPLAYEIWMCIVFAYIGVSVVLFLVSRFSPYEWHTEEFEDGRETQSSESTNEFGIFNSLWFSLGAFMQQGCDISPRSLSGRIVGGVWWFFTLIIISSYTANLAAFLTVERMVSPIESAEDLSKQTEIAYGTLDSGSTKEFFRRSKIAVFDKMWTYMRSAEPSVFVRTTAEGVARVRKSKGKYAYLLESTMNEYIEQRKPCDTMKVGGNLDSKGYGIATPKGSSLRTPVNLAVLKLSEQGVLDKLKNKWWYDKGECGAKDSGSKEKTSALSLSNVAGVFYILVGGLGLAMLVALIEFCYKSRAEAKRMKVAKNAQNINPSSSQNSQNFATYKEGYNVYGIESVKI

As for `Nc1ccc(C2=NNC(=O)Cc3cc4c(cc32)OCO4)cc1` [BDZ-2, 1-(4-aminophenyl)-3,5-dihydro-7,8-methylenedioxy-4H-2,3-benzodiazepin-4-one], the Ki at GluA2Qflip AMPA receptor [1] was 25 ± 1 µM; at GluA2Qflip AMPA receptor [2], 48 µM and 194 µM; on GluA2Qflip AMPA receptor [3], 23 to 25 µM; at GluA2Qflip AMPA receptor [3] (setting [4]), 25 ± 1 µM. In addition, the Mechanism of inhibition result at GluA2Qflip AMPA receptor [2] is “noncompetitive”.

Turning to `CC1=NN=C(c2ccc(N)cc2)c2cc3c(cc2C1)OCO3` [GYKI 52466, 1-(4-aminophenyl)-4-methyl-7,8-methylenedioxy-5H-2,3-benzodiazepine], the Ki on GluA2Qflip AMPA receptor [1] is 14 ± 1 µM; at GluA2Qflip AMPA receptor [2] it was 61 µM and 128 µM; at GluA2Qflip AMPA receptor [3] it was 14 to 16 µM; at GluA2Qflip AMPA receptor [3] (setting [4]), 15 ± 1 µM. Besides, at GluA2Qflip AMPA receptor [2], the Mechanism of inhibition result is recorded as “noncompetitive”.

These data come from article PMC3206322 (ACS chemical neuroscience, 2011).
